From ChEMBL document CHEMBL1139008, “Synthesis and antiviral evaluation of alkoxyalkyl derivatives of 9-(S)-(3-hydroxy-2-phosphonomethoxypropyl)adenine against cytomegalovirus and orthopoxviruses” (J Med Chem, 2006)

Tests used:
[1] = system: Murid betaherpesvirus 1; experiment: Antiviral activity against MCMV Smith replication; format: functional, organism-based; settings: Murid betaherpesvirus 1, Smith
How it was run: (§1)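 Plaque reduction used HCMV AD-169 in HFF cells (plated 2 days ahead) or MCMV Smith in MEF cells (plated 1 day ahead), at 20-30 PFU/well in triplicate with 1 h adsorption. Infected cells were then given MEM (2% FBS) with compound diluted 1:5 from 100 µM. Plates ran 7 days (MCMV) or 8 days (HCMV) at 37 °C, followed by 6 h neutral red staining. EC50 is the concentration giving 50% plaque reduction.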

[2] = system: Human betaherpesvirus 5; experiment: Antiviral activity against HCMV AD-169 replication; format: functional, organism-based; settings: Human betaherpesvirus 5, AD-169; how it was run: as §1
[3] = system: HFF; experiment: Selectivity index, CC50 in HFF cell/ EC50 against HCMV; format: functional
How it was run: (§2)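 Selectivity index is the ratio of CC50 (HFF neutral red uptake) to EC50 from the matching plaque reduction assay.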

[4] = system: HFF; experiment: Selectivity index, CC50 in HFF cell/ EC50 against vaccinia virus; format: functional; how it was run: as §2
[5] = system: Vaccinia virus; experiment: Antiviral activity against Vaccinia virus Copenhagen replication in HFF cells; format: functional, organism-based; settings: Orthopoxvirus vaccinia
[6] = system: HFF; experiment: Cytotoxicity against HFF cell; format: functional; settings: Homo sapiens
[7] = system: HFF; experiment: Selectivity index, CC50 in HFF cell/ EC50 against cowpox virus; format: functional; how it was run: as §2
[8] = system: HFF; experiment: Selectivity index, CC50 in HFF cell/ EC50 against MCMV; format: functional; how it was run: as §2
[9] = system: Cowpox virus; experiment: Antiviral activity against Cowpox virus Brighton replication in HFF cells; format: functional, organism-based

Structure (SMILES): CCCCCCCC/C=C\CCCCCCCCOCCOP(=O)([O-])CO[C@H](CO)Cn1cnc2c(N)ncnc21.[Na+]
- EC50 [1]: 40 nM
- EC50 [2]: 3 nM
- Selectivity index [3]: 2100
- Selectivity index [4]: 2100
- EC50 [5]: 3 nM
- CC50 [6]: 6300 nM
- Selectivity index [7]: 900
- Selectivity index [8]: 158
- EC50 [9]: 7 nM

Structure (SMILES): CCCCCCCCCCCCCCCCOCCCOP(=O)([O-])CO[C@H](CO)Cn1cnc2c(N)ncnc21.[Na+]
- EC50 [1]: 2 nM
- EC50 [2]: 3 nM
- Selectivity index [3]: 3233
- Selectivity index [4]: 970
- CC50 [6]: 9700 nM
- Selectivity index [7]: 485
- Selectivity index [8]: 485

Structure (SMILES): CCCCCCCCCCCCCCCCCCOCCOP(=O)(O)CO[C@H](CO)Cn1ccc(N)nc1=O
- EC50 [1]: 1 nM
- EC50 [2]: 0.9 nM
- EC50 [5]: 200 nM
- EC50 [9]: 300 nM

Structure (SMILES): Nc1ncnc2c1ncn2C[C@@H](CO)OCP(=O)(O)O
- EC50 [1]: 160 nM
- EC50 [2]: 820 nM
- Selectivity index [3]: >352
- Selectivity index [4]: >107
- CC50 [6]: > 289000 nM
- Selectivity index [7]: >72
- Selectivity index [8]: >181

Structure (SMILES): CCCCCCCC/C=C\CCCCCCCCOCCCOP(=O)([O-])CO[C@H](CO)Cn1cnc2c(N)ncnc21.[Na+]
- EC50 [1]: 100 nM
- EC50 [2]: 3 nM
- Selectivity index [3]: 25000
- Selectivity index [4]: 4156
- EC50 [5]: 18 nM
- CC50 [6]: 74800 nM
- Selectivity index [7]: 2200
- Selectivity index [8]: 750
- EC50 [9]: 34 nM

Structure (SMILES): CCCCCCCCCCCCCCCCCCOCCOP(=O)([O-])CO[C@H](CO)Cn1cnc2c(N)ncnc21.[Na+]
- EC50 [1]: 3 nM
- EC50 [2]: 3 nM
- Selectivity index [3]: 500
- Selectivity index [4]: 150
- CC50 [6]: 1500 nM
- Selectivity index [7]: 75
- Selectivity index [8]: 500

Structure (SMILES): CCCCCCCCCCCCCCCCOCCCOP(=O)(O)CO[C@H](CO)Cn1ccc(N)nc1=O [BRINCIDOFOVIR]
- EC50 [1]: 0.9 nM
- EC50 [2]: 0.9 nM
- EC50 [5]: 80 nM
- EC50 [9]: 60 nM

Structure (SMILES): Nc1ccn(C[C@@H](CO)OCP(=O)(O)O)c(=O)n1.O.O [CIDOFOVIR]
- EC50 [1]: 40 nM
- EC50 [2]: 1200 nM
- Selectivity index [3]: >264
- Selectivity index [4]: >12.5
- EC50 [5]: 25300 nM
- CC50 [6]: > 317000 nM
- Selectivity index [7]: >10.3
- Selectivity index [8]: >7925
- EC50 [9]: 30700 nM
